Molecules are shown by their SMILES.

Test system in the first assay: not listed separately
The experiment in a line: Antitumor activity against CLL6 cells isolated from CLL patient assessed as cell viability after 48 hrs by FACS analysis. It counts as functional, cell-based. The following applies: Homo sapiens, CLL6, 48 h. An outline of the steps: (§1)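 Primary CLL patient cells or JVM-2 line cultured 48 h (37 °C, 5% CO2) in RPMI + 10% FBS with graded compound. Stained 30 min at 37 °C with 40 nM DiOC6 and 10 μg/mL PI, then flow cytometry (525 nm DiOC6, 600 nm PI). Viability = % DiOC6+/PI− relative to untreated or vehicle control. EC50 and SE fitted from dose–response curves.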
(In general: In flow cytometry, cells or beads pass a laser one at a time.)
In the case of `Nc1nc(F)nc2c1ncn2[C@@H]1O[C@H](CO)[C@@H](O)[C@@H]1O` [FLUDARABINE], the EC50 (commonly the concentration giving half of the maximal effect) was found to be 1600 nM.

`CN1C(=O)N[C@H]2[C@@H]3NC(=O)c4cc(Cl)c(Cl)n4[C@@H]3C[C@]21O`: the EC50 came out at 7500 nM.

Consider `CN1C(=O)N[C@H]2[C@@H]3NC(=O)c4ccc(C#N)n4[C@@H]3C[C@]21O`, for which the EC50 is 840 nM.

Test system in a further assay: not listed separately
The assay is described as follows: Antitumor activity against CLL3 cells isolated from CLL patient assessed as cell viability after 48 hrs by FACS analysis. Format: functional, cell-based. The following applies: Homo sapiens. The essentials:
as §1
On to `Nc1nc(F)nc2c1ncn2[C@@H]1O[C@H](CO)[C@@H](O)[C@@H]1O` [FLUDARABINE], for which the EC50 turned out to be 350 nM.

As to `CN1C(=O)N[C@H]2[C@@H]3NC(=O)c4cc(Cl)c(Cl)n4[C@@H]3C[C@]21O`, the EC50 stood at 980 nM.

As for `CN1C(=O)N[C@H]2[C@@H]3NC(=O)c4ccc(C#N)n4[C@@H]3C[C@]21O`, the EC50 was determined as 8370 nM.

Test system in a further assay: not listed separately
The experiment in a line: Antitumor activity against CLL1 cells isolated from CLL patient assessed as cell viability after 48 hrs by FACS analysis. It counts as functional, cell-based. The following applies: Homo sapiens. An outline of the steps:
as §1
With `Nc1nc(F)nc2c1ncn2[C@@H]1O[C@H](CO)[C@@H](O)[C@@H]1O` [FLUDARABINE], the EC50 amounted to 17100 nM.

Take `CN1C(=O)N[C@H]2[C@@H]3NC(=O)c4cc(Cl)c(Cl)n4[C@@H]3C[C@]21O`: the half-maximal effective concentration (EC50) worked out at 1560 nM.

With `CN1C(=O)N[C@H]2[C@@H]3NC(=O)c4ccc(C#N)n4[C@@H]3C[C@]21O`, the EC50 is 11100 nM.

Test system in another assay: not listed separately
The assay is described as follows: Antitumor activity against CLL5 cells isolated from CLL patient assessed as cell viability after 48 hrs by FACS analysis. Format: functional, cell-based. As to conditions: Homo sapiens. An outline of the steps: as §1
For the compound `Nc1nc(F)nc2c1ncn2[C@@H]1O[C@H](CO)[C@@H](O)[C@@H]1O` [FLUDARABINE], the EC50 was found to be 160 nM.

As for `CN1C(=O)N[C@H]2[C@@H]3NC(=O)c4cc(Cl)c(Cl)n4[C@@H]3C[C@]21O`, the concentration for a half-maximal effect (EC50) was determined as 2020 nM.

With `CN1C(=O)N[C@H]2[C@@H]3NC(=O)c4ccc(C#N)n4[C@@H]3C[C@]21O`, the EC50 was 4790 nM.

Test system in a further assay: not listed separately
The experiment in a line: Antitumor activity against human JVM2 cells assessed as cell viability after 48 hrs by FACS analysis. Format: functional, cell-based. As to conditions: JVM-2, 48 h. The essentials:
as §1
With `Nc1nc(F)nc2c1ncn2[C@@H]1O[C@H](CO)[C@@H](O)[C@@H]1O` [FLUDARABINE], the EC50 stood at 10400 nM.

With `CN1C(=O)N[C@H]2[C@@H]3NC(=O)c4cc(Cl)c(Cl)n4[C@@H]3C[C@]21O`, the EC50 was 280 nM.

Consider `CN1C(=O)N[C@H]2[C@@H]3NC(=O)c4ccc(C#N)n4[C@@H]3C[C@]21O`, for which the EC50 came out at 38000 nM.

Test system in another assay: not listed separately
The assay is described as follows: Antitumor activity against CLL4 cells isolated from CLL patient assessed as cell viability after 48 hrs by FACS analysis. Format: functional, cell-based. The following applies: Homo sapiens. The essentials: as §1
As for `Nc1nc(F)nc2c1ncn2[C@@H]1O[C@H](CO)[C@@H](O)[C@@H]1O` [FLUDARABINE], the EC50 was determined as 640 nM.

As to `CN1C(=O)N[C@H]2[C@@H]3NC(=O)c4cc(Cl)c(Cl)n4[C@@H]3C[C@]21O`, the EC50 worked out at 4420 nM.

As to `CN1C(=O)N[C@H]2[C@@H]3NC(=O)c4ccc(C#N)n4[C@@H]3C[C@]21O`, the EC50 stood at 8410 nM.

Test system in the next assay: not listed separately
The assay is described as follows: Antitumor activity against CLL2 cells isolated from CLL patient assessed as cell viability after 48 hrs by FACS analysis. It counts as functional, cell-based, Homo sapiens. As to conditions: Homo sapiens, CLL2, 48 h. An outline of the steps: as §1
With `Nc1nc(F)nc2c1ncn2[C@@H]1O[C@H](CO)[C@@H](O)[C@@H]1O` [FLUDARABINE], the EC50 is 2660 nM.

Take `CN1C(=O)N[C@H]2[C@@H]3NC(=O)c4cc(Cl)c(Cl)n4[C@@H]3C[C@]21O`: the concentration giving a half-maximal response (EC50) was 520 nM.

`CN1C(=O)N[C@H]2[C@@H]3NC(=O)c4ccc(C#N)n4[C@@H]3C[C@]21O`: the EC50 came to 710 nM.

For another assay, the system named is HeLa. The experiment in a line: Antitumor activity against human HeLa cells assessed as cell viability by MTT assay. Format: functional, cell-based.
Details: not given
The essentials: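 Adherent HeLa cells exposed to compound, then medium replaced with 0.5 mg/mL MTT in phenol-red-free RPMI and incubated overnight at 37 °C. Lysed with 15% SDS/0.015 M HCl and OD read at 570 nm once formazan dissolved. EC50 and SE derived from dose–response curves.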
On the technique in general: Tetrazolium dyes change colour on reduction, which living cells bring about.
For `Nc1nc(F)nc2c1ncn2[C@@H]1O[C@H](CO)[C@@H](O)[C@@H]1O` [FLUDARABINE], the EC50 is 16000 nM.

`CN1C(=O)N[C@H]2[C@@H]3NC(=O)c4cc(Cl)c(Cl)n4[C@@H]3C[C@]21O`: the EC50 turned out to be 600 nM.

As to `CN1C(=O)N[C@H]2[C@@H]3NC(=O)c4ccc(C#N)n4[C@@H]3C[C@]21O`, the EC50 came out at 3400 nM.

For the origin of these results see ChEMBL document CHEMBL3297658, “Potent fluorinated agelastatin analogues for chronic lymphocytic leukemia: design, synthesis, and pharmacokinetic studies” (J Med Chem, 2014).
